Results published in ChEMBL document CHEMBL1122522, “Conformationally restricted retinoids” (1984).

Experiments:
Cricetinae gen. sp. [1] = assay: Activity of compound the was expressed as ratio of active hamster tracheal organ cultures(TOC) to the total cultures at 10e-10 M concentration; 2/7; type: functional, Cricetulus griseus, Trachea
In short: (§1)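 Tracheal organ cultures came from vitamin A-deficient hamsters. Each culture was scored for reversal of keratinization and reported as active cultures out of total cultures at each retinoid concentration tested (10⁻⁸ to 10⁻¹² M). The protocol followed earlier published methods.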

[2] = target: T1, Ornithine decarboxylase (Mus musculus) (UniProt P00860); assay: Inhibition of the induction of ornithine decarboxylase in mouse epidermis by the tumor promoter 12-O-tetradecanoylphorbol-13-acetate (ODC) at dose 17 nmol; Inhibition not significant
T1 sequence (whole entry): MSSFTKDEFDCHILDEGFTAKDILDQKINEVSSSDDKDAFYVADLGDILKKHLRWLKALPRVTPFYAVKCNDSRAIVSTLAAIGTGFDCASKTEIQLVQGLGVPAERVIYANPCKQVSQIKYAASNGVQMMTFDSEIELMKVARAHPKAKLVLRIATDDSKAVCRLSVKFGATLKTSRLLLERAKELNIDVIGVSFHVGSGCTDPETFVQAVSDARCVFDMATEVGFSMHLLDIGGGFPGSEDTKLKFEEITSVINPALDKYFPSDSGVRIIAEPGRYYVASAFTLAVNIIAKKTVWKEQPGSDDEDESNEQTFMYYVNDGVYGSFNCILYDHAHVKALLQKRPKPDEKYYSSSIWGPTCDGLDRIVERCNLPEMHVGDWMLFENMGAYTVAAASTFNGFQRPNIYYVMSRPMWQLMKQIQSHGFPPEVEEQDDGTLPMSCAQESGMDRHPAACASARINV

Cricetinae gen. sp. [3] = assay: Activity of compound the was expressed as ratio of active hamster tracheal organ cultures(TOC) to the total cultures at 10e-9 M concentration; 1/6; type: functional, Cricetulus griseus, Trachea; in short: as §1
Cricetinae gen. sp. [4] = assay: Molarity required to effect reversal of keratinization in 50% of the cultures; type: functional, Cricetulus griseus
In short: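 Tracheal organ cultures from vitamin A-deficient hamsters were scored for reversal of keratinization across a range of molar retinoid concentrations. The value is the concentration reversing keratinization in 50% of cultures, read from active/total culture counts.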

[5] = target: T1, Ornithine decarboxylase (Mus musculus); assay: Inhibition of the induction of ornithine decarboxylase in mouse epidermis by the tumor promoter 12-O-tetradecanoylphorbol-13-acetate (ODC) at dose 1.7 nmol; Inhibition not significant
Cricetinae gen. sp. [6] = assay: Activity of compound the was expressed as ratio of active hamster tracheal organ cultures(TOC) to the total cultures at 10e-8 M concentration; 3/7; type: functional, Cricetulus griseus, Trachea; in short: as §1
Cricetinae gen. sp. [7] = assay: Activity of compound the was expressed as ratio of active hamster tracheal organ cultures(TOC) to the total cultures at 10e-10 M concentration; 1/7; type: functional, Cricetulus griseus, Trachea; in short: as §1
Cricetinae gen. sp. [8] = assay: Molarity required to effect reversal of keratinization in 50% of cultures.; type: functional, Cricetulus griseus
[9] = target: T1, Ornithine decarboxylase (Mus musculus); assay: Inhibition of the induction of ornithine decarboxylase in mouse epidermis by the tumor promoter 12-O-tetradecanoylphorbol-13-acetate (ODC) at dose 1.7 nmol * * inhibition not significant
[10] = target: T1, Ornithine decarboxylase (Mus musculus); assay: Inhibition of the induction of ornithine decarboxylase in mouse epidermis by the tumor promoter 12-O-tetradecanoylphorbol-13-acetate (ODC) at dose 17 nmol * * inhibition not significant
Cricetinae gen. sp. [11] = assay: Activity of compound the was expressed as ratio of active hamster tracheal organ cultures(TOC) to the total cultures at 10e-9 M concentration; 2/7; type: functional, Cricetulus griseus, Trachea; in short: as §1
Cricetinae gen. sp. [12] = assay: Activity of compound the was expressed as ratio of active hamster tracheal organ cultures(TOC) to the total cultures at 10e-9 M concentration; 11/12; type: functional, Cricetulus griseus, Trachea; in short: as §1
Cricetinae gen. sp. [13] = assay: Activity of compound the was expressed as ratio of active hamster tracheal organ cultures(TOC) to the total cultures at 10e-8 M concentration; 7/7; type: functional, Cricetulus griseus, Trachea; details: at 0.01 µM
Cricetinae gen. sp. [14] = assay: Activity of compound the was expressed as ratio of active hamster tracheal organ cultures(TOC) to the total cultures at 10e-11 M concentration; 1/5; type: functional, Cricetulus griseus, Trachea; in short: as §1
Cricetinae gen. sp. [15] = assay: Activity of compound the was expressed as ratio of active hamster tracheal organ cultures(TOC) to the total cultures at 10e-10 M concentration; 6/13; type: functional, Cricetulus griseus, Trachea; in short: as §1

inhibition [2] [%]	inhibition [5] [%]	inhibition [9] [%]	inhibition [10] [%]	Structure (SMILES)	Activity (Cricetinae gen. sp. [1]) [%]	Activity (Cricetinae gen. sp. [3]) [%]	ED50 (Cricetinae gen. sp. [4])	Activity (Cricetinae gen. sp. [6]) [%]	Activity (Cricetinae gen. sp. [7]) [%]	ED50 (Cricetinae gen. sp. [8])	Activity (Cricetinae gen. sp. [11]) [%]	Activity (Cricetinae gen. sp. [12]) [%]	Activity (Cricetinae gen. sp. [13]) [%]	Activity (Cricetinae gen. sp. [14]) [%]	Activity (Cricetinae gen. sp. [15]) [%]
6	13	–	–	CCOC(=O)c1cccc(/C=C(C)/C=C/C2=C(C)CCCC2(C)C)c1	2	1	>1e-08	–	–	–	–	–	–	–	–
–	–	0	4	CCOC(=O)c1ccc([C@H]2CC2c2ccc3c(c2)C2CCC3C2)cc1 (stereo partly specified)	–	–	–	3	1	>1e-08	29	–	–	–	–
–	–	–	–	CC1=C(/C=C/c2ccc3cc(C(=O)O)ccc3c2)C(C)(C)CCC1	–	–	–	–	–	1e-10	–	92	7	1	6
